The source made the active and inactive calls. The rule behind the calls is not given here.
Tests used:
Mus musculus [1] = experiment: Reduction in PTEN mRNA expression in ip dosed BALB/c mouse liver administered twice a week for 3 weeks measured after 72 hrs of last dose by RT-PCR analysis; assay type: functional
Procedure, shortened: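 Male Balb/c mice, 6-week-old, ASO in PBS ip twice weekly for 3 weeks, four dose levels. Killed 72 h after last dose. Liver homogenized in guanidine isothiocyanate buffer, RNA column-purified. PTEN RNA by fluorescence qRT-PCR, normalized to cyclophilin A. Errors are SD.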

Nucleic Acid = experiment: Binding affinity to mouse PTEN mRNA assessed as melting temperature at 4 uM by thermal denaturation assay; assay type: nucleic-acid assay
Procedure, shortened: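 Duplex with complementary length-matched RNA; UV absorbance versus temperature curves in 100 mM Na+, 10 mM phosphate, 0.1 mM EDTA, 4 μM each strand. Tm is the average of two experiments.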

Mus musculus [2] = experiment: Hepatotoxicity in BALB/c mouse assessed as liver ALT level at 0.5 to 14.8 mg/kg, ip administered twice a week for 3 weeks measured after 72 hrs of last dose; assay type: toxicity, organism-based; design: dose 0.5-14.8 mg/kg, route intraperitoneal; conditions: in vivo
Procedure, shortened: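 Male 6-week-old Balb/c mice dosed ip in PBS twice weekly for 3 weeks: 0.7–23 mg/kg (four levels) or 0.5–14.6/14.8 mg/kg. Killed 72 h after final dose. Plasma from cardiac-puncture blood, ALT on clinical bioanalyzer. Errors are SD.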

Mus musculus [3] = experiment: Toxicity in BALB/c mouse assessed as effect on liver weight at 0.5 to 14.8 mg/kg, ip administered twice a week for 3 weeks measured after 72 hrs of last dose; assay type: organism-based; design: dose 0.5-14.8 mg/kg, route intraperitoneal; conditions: in vivo
Procedure, shortened: (§1)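 Male Balb/c mice, ip ASO in PBS twice weekly for 3 weeks at four dose levels. Body weight recorded before each dose. Killed 3 days after last dose. Organ weights normalized to body weight, expressed relative to the saline-treated group.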

Mus musculus [4] = experiment: Toxicity in BALB/c mouse assessed as effect on kidney weight at 0.5 to 14.8 mg/kg, ip administered twice a week for 3 weeks measured after 72 hrs of last dose; assay type: organism-based; design: dose 0.5-14.8 mg/kg, route intraperitoneal; conditions: in vivo; procedure, shortened: as §1
[5] = Reduction in PTEN mRNA expression in mouse bEND.3 cells after 24 hrs by qRT-PCR analysis; assay type: functional, cell-based; conditions: for IC50: BEND3, 24 h
Procedure, shortened: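 bEnd.3 cells in DMEM/10% FBS, seeded at 1 × 10^4 cells/well the day before. Transfected 4 h at 37 °C with Lipofectin 3 μg/mL in OptiMEM, eight 1:2 dilutions (40 nM to 312.5 pM), then refed with complete medium for 24 h. PTEN RNA by qRT-PCR, normalized to cyclophilin A, as % untreated control. Triplicate plates. IC50 from sigmoidal fit, top 100%, bottom 0%.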

Mus musculus [6] = experiment: Toxicity in BALB/c mouse assessed as effect on body weight at 0.5 to 14.8 mg/kg, ip administered twice a week for 3 weeks measured after 72 hrs of last dose; assay type: organism-based; design: dose 0.5-14.8 mg/kg, route intraperitoneal; conditions: in vivo; procedure, shortened: as §1
Mus musculus [7] = experiment: Reduction in PTEN mRNA expression in BALB/c mouse liver at 37 mg/kg, ip administered once a week for 3 weeks measured after 72 hrs of last dose by RT-PCR analysis; assay type: functional, organism-based; design: dose 37 mg/kg
Mus musculus [8] = experiment: Toxicity in BALB/c mouse assessed as increase in spleen weight at 0.5 to 14.8 mg/kg, ip administered twice a week for 3 weeks measured after 72 hrs of last dose; assay type: organism-based; design: dose 0.5-14.8 mg/kg, route intraperitoneal; conditions: in vivo; procedure, shortened: as §1

Tm (Nucleic Acid) [°C]	IC50 [5] [nM]	SMILES	Activity (Mus musculus [1])	ED50 (Mus musculus [1]) [mg/kg]	Activity (Mus musculus [2])	Activity (Mus musculus [3])	Activity (Mus musculus [4])	Activity [5]	Activity (Mus musculus [6])	Activity (Mus musculus [7])	Activity (Mus musculus [8])
55.4	3.4	Cc1cn([C@@H]2O[C@]3(CO)CON(C)[C@@H]2[C@@H]3OP(O)(=S)OC[C@]23CON(C)[C@@H]([C@H](n4cc(C)c(=O)[nH]c4=O)O2)[C@@H]3OP(O)(=S)OC[C@H]2O[C@@H](n3cc(C)c(=O)[nH]c3=O)C[C@@H]2OP(O)(=S)OC[C@H]2O[C@@H](n3cnc4c(N)ncnc43)[C@H](O)[C@@H]2OP(O)(=S)OC[C@H]2O[C@@H](n3cnc4c(=O)[nH]c(N)nc43)[C@H](O)[C@@H]2OP(O)(=S)OC[C@H]2O[C@@H](n3ccc(N)nc3=O)[C@H](O)[C@@H]2OP(O)(=S)OC[C@H]2O[C@@H](n3cnc4c(N)ncnc43)[C@H](O)[C@@H]2OP(O)(=S)OC[C@H]2O[C@@H](n3ccc(N)nc3=O)[C@H](O)[C@@H]2OP(O)(=S)OC[C@H]2O[C@@H](n3cc(C)c(=O)[nH]c3=O)C[C@@H]2OP(O)(=S)OC[C@H]2O[C@@H](n3cnc4c(=O)[nH]c(N)nc43)[C@H](O)[C@@H]2OP(O)(=S)OC[C@H]2O[C@@H](n3cnc4c(=O)[nH]c(N)nc43)[C@H](O)[C@@H]2OP(O)(=S)OC[C@H]2O[C@@H](n3ccc(N)nc3=O)[C@H](O)[C@@H]2OP(O)(=S)OC[C@]23CON(C)[C@@H]([C@H](n4cc(C)c(N)nc4=O)O2)[C@@H]3OP(O)(=S)OC[C@]23CON(C)[C@@H]([C@H](n4cc(C)c(=O)[nH]c4=O)O2)[C@@H]3O)c(=O)nc1N (stereo not given in full)	Dose-dependent effect	11	Non-toxic	Non-toxic	Non-toxic	Dose-dependent effect	Non-toxic		
57.7	3.2	Cc1cn([C@@H]2O[C@]3(CO)CNO[C@@H]2[C@@H]3OP(O)(=S)OC[C@]23CNO[C@@H]([C@H](n4cc(C)c(=O)[nH]c4=O)O2)[C@@H]3OP(O)(=S)OC[C@H]2O[C@@H](n3cc(C)c(=O)[nH]c3=O)C[C@@H]2OP(O)(=S)OC[C@H]2O[C@@H](n3cnc4c(N)ncnc43)[C@H](O)[C@@H]2OP(O)(=S)OC[C@H]2O[C@@H](n3cnc4c(=O)[nH]c(N)nc43)[C@H](O)[C@@H]2OP(O)(=S)OC[C@H]2O[C@@H](n3ccc(N)nc3=O)[C@H](O)[C@@H]2OP(O)(=S)OC[C@H]2O[C@@H](n3cnc4c(N)ncnc43)[C@H](O)[C@@H]2OP(O)(=S)OC[C@H]2O[C@@H](n3ccc(N)nc3=O)[C@H](O)[C@@H]2OP(O)(=S)OC[C@H]2O[C@@H](n3cc(C)c(=O)[nH]c3=O)C[C@@H]2OP(O)(=S)OC[C@H]2O[C@@H](n3cnc4c(=O)[nH]c(N)nc43)[C@H](O)[C@@H]2OP(O)(=S)OC[C@H]2O[C@@H](n3cnc4c(=O)[nH]c(N)nc43)[C@H](O)[C@@H]2OP(O)(=S)OC[C@H]2O[C@@H](n3ccc(N)nc3=O)[C@H](O)[C@@H]2OP(O)(=S)OC[C@]23CNO[C@@H]([C@H](n4cc(C)c(N)nc4=O)O2)[C@@H]3OP(O)(=S)OC[C@]23CNO[C@@H]([C@H](n4cc(C)c(=O)[nH]c4=O)O2)[C@@H]3O)c(=O)nc1N (stereo not given in full)		> 37				Dose-dependent effect		inactive	
57.7	3.1	CON1C[C@@]2(COP(O)(=S)O[C@H]3[C@H]4ON(OC)C[C@@]3(COP(O)(=S)O[C@H]3[C@@H](O)[C@H](n5ccc(N)nc5=O)O[C@@H]3COP(O)(=S)O[C@H]3[C@@H](O)[C@H](n5cnc6c(=O)[nH]c(N)nc65)O[C@@H]3COP(O)(=S)O[C@H]3[C@@H](O)[C@H](n5cnc6c(=O)[nH]c(N)nc65)O[C@@H]3COP(O)(=S)O[C@H]3C[C@H](n5cc(C)c(=O)[nH]c5=O)O[C@@H]3COP(O)(=S)O[C@H]3[C@@H](O)[C@H](n5ccc(N)nc5=O)O[C@@H]3COP(O)(=S)O[C@H]3[C@@H](O)[C@H](n5cnc6c(N)ncnc65)O[C@@H]3COP(O)(=S)O[C@H]3[C@@H](O)[C@H](n5ccc(N)nc5=O)O[C@@H]3COP(O)(=S)O[C@H]3[C@@H](O)[C@H](n5cnc6c(=O)[nH]c(N)nc65)O[C@@H]3COP(O)(=S)O[C@H]3[C@@H](O)[C@H](n5cnc6c(N)ncnc65)O[C@@H]3COP(O)(=S)O[C@H]3C[C@H](n5cc(C)c(=O)[nH]c5=O)O[C@@H]3COP(O)(=S)O[C@H]3[C@H]5ON(OC)C[C@@]3(COP(O)(=S)O[C@H]3[C@H]6ON(OC)C[C@@]3(CO)O[C@H]6n3cc(C)c(N)nc3=O)O[C@H]5n3cc(C)c(=O)[nH]c3=O)O[C@H]4n3cc(C)c(N)nc3=O)O[C@@H](n3cc(C)c(=O)[nH]c3=O)[C@H](O1)[C@@H]2O (stereo not given in full)	Dose-dependent effect	8	Non-toxic	Non-toxic	Non-toxic	Dose-dependent effect	Non-toxic		Toxic
58		Cc1cn([C@H]2C[C@H](OP(O)(=S)OC[C@H]3O[C@@H](n4cnc5c(=O)[nH]c(N)nc54)[C@H](O)[C@@H]3OP(O)(=S)OC[C@H]3O[C@@H](n4cnc5c(=O)[nH]c(N)nc54)[C@H](O)[C@@H]3OP(O)(=S)OC[C@H]3O[C@@H](n4ccc(N)nc4=O)[C@H](O)[C@@H]3OP(O)(=S)OC[C@]34CO[C@@H]([C@H](n5ccc(N)nc5=O)O3)[C@@H]4OP(O)(=S)OC[C@]34CO[C@@H]([C@H](n5ccc(=O)[nH]c5=O)O3)[C@@H]4O)[C@@H](COP(O)(=S)O[C@H]3[C@@H](O)[C@H](n4ccc(N)nc4=O)O[C@@H]3COP(O)(=S)O[C@H]3[C@@H](O)[C@H](n4cnc5c(N)ncnc54)O[C@@H]3COP(O)(=S)O[C@H]3[C@@H](O)[C@H](n4ccc(N)nc4=O)O[C@@H]3COP(O)(=S)O[C@H]3[C@@H](O)[C@H](n4cnc5c(=O)[nH]c(N)nc54)O[C@@H]3COP(O)(=S)O[C@H]3[C@@H](O)[C@H](n4cnc5c(N)ncnc54)O[C@@H]3COP(O)(=S)O[C@H]3C[C@H](n4cc(C)c(=O)[nH]c4=O)O[C@@H]3COP(O)(=S)O[C@H]3[C@H]4OC[C@@]3(COP(O)(=S)O[C@H]3[C@H]5OC[C@@]3(CO)O[C@H]5n3ccc(N)nc3=O)O[C@H]4n3ccc(=O)[nH]c3=O)O2)c(=O)[nH]c1=O (stereo not given in full)									
48.5		Cc1cn([C@H]2C[C@H](OP(O)(=S)OC[C@H]3O[C@@H](n4cnc5c(=O)[nH]c(N)nc54)[C@H](O)[C@@H]3OP(O)(=S)OC[C@H]3O[C@@H](n4cnc5c(=O)[nH]c(N)nc54)[C@H](O)[C@@H]3OP(O)(=S)OC[C@H]3O[C@@H](n4ccc(N)nc4=O)[C@H](O)[C@@H]3OP(O)(=S)OC[C@H]3O[C@@H](n4ccc(N)nc4=O)[C@H](O)[C@@H]3OP(O)(=S)OC[C@H]3O[C@@H](n4cc(C)c(=O)[nH]c4=O)C[C@@H]3O)[C@@H](COP(O)(=S)O[C@H]3[C@@H](O)[C@H](n4ccc(N)nc4=O)O[C@@H]3COP(O)(=S)O[C@H]3[C@@H](O)[C@H](n4cnc5c(N)ncnc54)O[C@@H]3COP(O)(=S)O[C@H]3[C@@H](O)[C@H](n4ccc(N)nc4=O)O[C@@H]3COP(O)(=S)O[C@H]3[C@@H](O)[C@H](n4cnc5c(=O)[nH]c(N)nc54)O[C@@H]3COP(O)(=S)O[C@H]3[C@@H](O)[C@H](n4cnc5c(N)ncnc54)O[C@@H]3COP(O)(=S)O[C@H]3C[C@H](n4cc(C)c(=O)[nH]c4=O)O[C@@H]3COP(O)(=S)O[C@H]3C[C@H](n4cc(C)c(=O)[nH]c4=O)O[C@@H]3COP(O)(=S)O[C@H]3[C@@H](O)[C@H](n4ccc(N)nc4=O)O[C@@H]3CO)O2)c(=O)[nH]c1=O (stereo not given in full)									
51.3	34.7	COCCO[C@@H]1[C@H](O)[C@@H](COP(O)(=S)O[C@H]2[C@@H](OCCOC)[C@H](n3ccc(N)nc3=O)O[C@@H]2COP(O)(=S)O[C@H]2[C@@H](O)[C@H](n3ccc(N)nc3=O)O[C@@H]2COP(O)(=S)O[C@H]2[C@@H](O)[C@H](n3cnc4c(=O)[nH]c(N)nc43)O[C@@H]2COP(O)(=S)O[C@H]2[C@@H](O)[C@H](n3cnc4c(=O)[nH]c(N)nc43)O[C@@H]2COP(O)(=S)O[C@H]2C[C@H](n3cc(C)c(=O)[nH]c3=O)O[C@@H]2COP(O)(=S)O[C@H]2[C@@H](O)[C@H](n3ccc(N)nc3=O)O[C@@H]2COP(O)(=S)O[C@H]2[C@@H](O)[C@H](n3cnc4c(N)ncnc43)O[C@@H]2COP(O)(=S)O[C@H]2[C@@H](O)[C@H](n3ccc(N)nc3=O)O[C@@H]2COP(O)(=S)O[C@H]2[C@@H](O)[C@H](n3cnc4c(=O)[nH]c(N)nc43)O[C@@H]2COP(O)(=S)O[C@H]2[C@@H](O)[C@H](n3cnc4c(N)ncnc43)O[C@@H]2COP(O)(=S)O[C@H]2C[C@H](n3cc(C)c(=O)[nH]c3=O)O[C@@H]2COP(O)(=S)O[C@H]2[C@@H](OCCOC)[C@H](n3ccc(=O)[nH]c3=O)O[C@@H]2COP(O)(=S)O[C@H]2[C@@H](OCCOC)[C@H](n3ccc(N)nc3=O)O[C@@H]2CO)O[C@H]1n1ccc(=O)[nH]c1=O (stereo not given in full)		> 45				Dose-dependent effect			
